# Experiments:
# Format in all cases: ADME, organism-based
# Settings in all cases: papio hamadryas, read-out: Drug uptake
# [1] = Biodistribution in baboon heart at 85 mg, iv after 60 mins
# [2] = Biodistribution in baboon lung at 85 mg, iv after 60 mins
# [3] = Biodistribution in baboon kidney cortex at 85 mg, iv after 60 mins
# [4] = Biodistribution in baboon kidney medulla at 85 mg, iv after 60 mins
# In short: (§1)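 The [11C]-labeled drug was given as an i.v. micro dose via a radial arm vein to anesthetized baboons (ketamine 10 mg/kg i.m.; O2/N2O/isoflurane 1–4%), then torso PET. Organ TACs came from manually drawn ROIs and are reported as %ID/cc. µg/ml was estimated assuming a 5 mg/kg dose, a 17 kg baboon, and that the positron signal is intact drug.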
# [5] = Biodistribution in baboon liver at 85 mg, iv after 60 mins
# [6] = Biodistribution in baboon plasma at 85 mg, iv after 60 mins
# In short: (§2)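 Anaesthetised baboons received [11C]-labelled drug i.v. (radial arm vein) by PET protocol. Arterial blood was drawn from a popliteal catheter every 5 s for 2 min, then at 2–90 min. Plasma activity is given as %ID/cc. µg/ml values were estimated from the human daily dose per kg scaled to a 17 kg baboon, assuming signal comes from intact drug.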
# [7] = Biodistribution in baboon heart at 85 mg, iv after 90 mins
# [8] = Biodistribution in baboon lung at 85 mg, iv after 90 mins
# [9] = Biodistribution in baboon kidney cortex at 85 mg, iv after 90 mins
# [10] = Biodistribution in baboon kidney medulla at 85 mg, iv after 90 mins; in short: as §1
# [11] = Biodistribution in baboon liver at 85 mg, iv after 90 mins
# [12] = Biodistribution in baboon plasma at 85 mg, iv after 90 mins; in short: as §2
# [13] = Biodistribution in baboon whole brain at 85 mg, iv after 30 mins
# In short: (§3)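 Brain PET ran 90 min after i.v. [11C]-labelled drug in anaesthetised baboons. Whole-brain regions of interest gave time-activity curves in %ID/cc. µg/ml values were estimated from baboon weight (17 kg) and the recommended human daily dose per kg, assuming signal comes from intact drug.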
# [14] = Biodistribution in baboon whole brain at 85 mg, iv after 60 mins; in short: as §3
# [15] = Biodistribution in baboon whole brain at 85 mg, iv after 90 mins; in short: as §3
# [16] = Biodistribution in baboon heart at 85 mg, iv after 15 mins
# [17] = Biodistribution in baboon lung at 85 mg, iv after 15 mins
# [18] = Biodistribution in baboon kidney cortex at 85 mg, iv after 15 mins
# [19] = Biodistribution in baboon kidney medulla at 85 mg, iv after 15 mins; in short: as §1
# [20] = Biodistribution in baboon liver at 85 mg, iv after 15 mins
# [21] = Biodistribution in baboon plasma at 85 mg, iv after 15 mins
# In short: (§4)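 Anesthetised baboons (ketamine 10 mg/kg i.m.; oxygen, nitrous oxide and isoflurane 1–4% during scanning) got a micro dose of [11C]-labelled drug i.v. via a radial arm vein; arterial blood was sampled serially over 90 min. Plasma %ID/cc was converted to µg/ml from the listed dose over a 17 kg baboon, assuming the signal is intact drug.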
# [22] = Biodistribution in baboon heart at 85 mg, iv after 30 mins
# [23] = Biodistribution in baboon lung at 85 mg, iv after 30 mins
# [24] = Biodistribution in baboon kidney cortex at 85 mg, iv after 30 mins
# [25] = Biodistribution in baboon kidney medulla at 85 mg, iv after 30 mins; in short: as §1
# [26] = Biodistribution in baboon liver at 85 mg, iv after 30 mins
# [27] = Biodistribution in baboon plasma at 85 mg, iv after 30 mins; in short: as §2
# [28] = Biodistribution in baboon heart at 340 mg, iv after 15 mins
# In short: (§5)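 Four anesthetized baboons were given ketamine 10 mg/kg i.m., with anesthesia held on O2, N2O and isoflurane 1–4%. They received a micro dose of the [11C]-labeled drug i.v. via a radial arm vein, followed by torso PET. TACs came from manually drawn organ ROIs and are reported as %ID/cc. µg/ml values were estimated from a 20 mg/kg dose and a 17 kg baboon, assuming the signal is intact drug.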
# [29] = Biodistribution in baboon lung at 340 mg, iv after 15 mins; in short: as §5
# [30] = Biodistribution in baboon kidney cortex at 340 mg, iv after 15 mins; in short: as §5
# [31] = Biodistribution in baboon kidney medulla at 340 mg, iv after 15 mins; in short: as §5
# [32] = Biodistribution in baboon liver at 340 mg, iv after 15 mins; in short: as §5
# [33] = Biodistribution in baboon plasma at 340 mg, iv after 15 mins; in short: as §4
# [34] = Biodistribution in baboon heart at 340 mg, iv after 30 mins; in short: as §5
# [35] = Biodistribution in baboon lung at 340 mg, iv after 30 mins; in short: as §5
# [36] = Biodistribution in baboon kidney cortex at 340 mg, iv after 30 mins; in short: as §5
# [37] = Biodistribution in baboon kidney medulla at 340 mg, iv after 30 mins; in short: as §5
# [38] = Biodistribution in baboon liver at 340 mg, iv after 30 mins; in short: as §5
# [39] = Biodistribution in baboon plasma at 340 mg, iv after 30 mins; in short: as §2
# [40] = Biodistribution in baboon heart at 340 mg, iv after 60 mins; in short: as §5
# [41] = Biodistribution in baboon lung at 340 mg, iv after 60 mins; in short: as §5
# [42] = Biodistribution in baboon kidney cortex at 340 mg, iv after 60 mins; in short: as §5
# [43] = Biodistribution in baboon kidney medulla at 340 mg, iv after 60 mins; in short: as §5
# [44] = Biodistribution in baboon liver at 340 mg, iv after 60 mins; in short: as §5
# [45] = Biodistribution in baboon plasma at 340 mg, iv after 60 mins; in short: as §2
# [46] = Biodistribution in baboon heart at 340 mg, iv after 90 mins; in short: as §5
# [47] = Biodistribution in baboon lung at 340 mg, iv after 90 mins; in short: as §5
# [48] = Biodistribution in baboon kidney cortex at 340 mg, iv after 90 mins; in short: as §5
# [49] = Biodistribution in baboon kidney medulla at 340 mg, iv after 90 mins; in short: as §5
# [50] = Biodistribution in baboon liver at 340 mg, iv after 90 mins; in short: as §5
# [51] = Biodistribution in baboon plasma at 340 mg, iv after 90 mins; in short: as §2
# [52] = Biodistribution in baboon whole brain at 340 mg, iv after 30 mins
# In short: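 Brain PET was acquired for 90 min after i.v. [11C]-labeled drug in anesthetized baboons (ketamine 10 mg/kg i.m.; O2/N2O/isoflurane 1–4%). The whole-brain ROI TAC is reported as %ID/cc. µg/ml was estimated assuming a 20 mg/kg dose, a 17 kg baboon, and that the signal is intact drug. Arterial blood was sampled over 90 min.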
# [53] = Biodistribution in baboon whole brain at 340 mg, iv after 60 mins
# In short: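 Baboons were anesthetized with ketamine 10 mg/kg i.m., then maintained on O2, N2O and isoflurane 1–4%. The [11C]-labeled drug was given i.v. as a micro dose through a radial arm vein. PET was acquired for 90 min. Whole-brain ROI time-activity curves were read in %ID/cc, and µg/ml was estimated assuming a 20 mg/kg dose, a 17 kg baboon and signal from intact drug.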
# [54] = Biodistribution in baboon whole brain at 340 mg, iv after 90 mins; in short: as §3
smiles,measurement,setting,value
NN[11C](=O)c1ccncc1,concentration at 1 h,[1],3740 ng/mL
same,concentration at 1 h,[2],4420 ng/mL
same,concentration at 1 h,[3],7720 ng/mL
same,concentration at 1 h,[4],16400 ng/mL
same,concentration at 1 h,[5],7640 ng/mL
same,concentration at 1 h,[6],2050 ng/mL
same,concentration at 1.5 h,[7],4150 ng/mL
same,concentration at 1.5 h,[8],4190 ng/mL
same,concentration at 1.5 h,[9],8540 ng/mL
same,concentration at 1.5 h,[10],14700 ng/mL
same,concentration at 1.5 h,[11],6910 ng/mL
same,concentration at 1.5 h,[12],1620 ng/mL
same,concentration at 0.5 h,[13],2540 ng/mL
same,concentration at 1 h,[14],2110 ng/mL
same,concentration at 1.5 h,[15],1750 ng/mL
same,concentration at 0.25 h,[16],8720 ng/mL
same,concentration at 0.25 h,[17],7720 ng/mL
same,concentration at 0.25 h,[18],15100 ng/mL
same,concentration at 0.25 h,[19],18900 ng/mL
same,concentration at 0.25 h,[20],12500 ng/mL
same,concentration at 0.25 h,[21],3760 ng/mL
same,concentration at 0.5 h,[22],6130 ng/mL
same,concentration at 0.5 h,[23],6090 ng/mL
same,concentration at 0.5 h,[24],9260 ng/mL
same,concentration at 0.5 h,[25],15400 ng/mL
same,concentration at 0.5 h,[26],9710 ng/mL
same,concentration at 0.5 h,[27],2960 ng/mL
N[11C](=O)c1cnccn1,concentration at 0.25 h,[28],67800 ng/mL
same,concentration at 0.25 h,[29],35000 ng/mL
same,concentration at 0.25 h,[30],20500 ng/mL
same,concentration at 0.25 h,[31],617000 ng/mL
same,concentration at 0.25 h,[32],36100 ng/mL
same,concentration at 0.25 h,[33],22000 ng/mL
same,concentration at 0.5 h,[34],61500 ng/mL
same,concentration at 0.5 h,[35],26500 ng/mL
same,concentration at 0.5 h,[36],16600 ng/mL
same,concentration at 0.5 h,[37],474000 ng/mL
same,concentration at 0.5 h,[38],27000 ng/mL
same,concentration at 0.5 h,[39],14600 ng/mL
same,concentration at 1 h,[40],57600 ng/mL
same,concentration at 1 h,[41],22200 ng/mL
same,concentration at 1 h,[42],12600 ng/mL
same,concentration at 1 h,[43],343000 ng/mL
same,concentration at 1 h,[44],22000 ng/mL
same,concentration at 1 h,[45],11200 ng/mL
same,concentration at 1.5 h,[46],59500 ng/mL
same,concentration at 1.5 h,[47],18600 ng/mL
same,concentration at 1.5 h,[48],9930 ng/mL
same,concentration at 1.5 h,[49],229000 ng/mL
same,concentration at 1.5 h,[50],19200 ng/mL
same,concentration at 1.5 h,[51],9040 ng/mL
same,concentration at 0.5 h,[52],21000 ng/mL
same,concentration at 1 h,[53],15700 ng/mL
same,concentration at 1.5 h,[54],13700 ng/mL
